Values after ≈ are worked out from the molar mass of the structure shown.

Common to all, as to format: functional
In experiment [1] the test system is Escherichia coli. Put plainly: Antimicrobial activity in Escherichia coli DIH-1 expressing beta-lactamase VIM-19 by Etest. In a few lines: (§1)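 MICs read by Etest on Mueller-Hinton agar incubated at 37°C. Susceptibility was categorized according to CLSI guidelines. Transconjugants were obtained in E. coli J53 by liquid mating at 37°C, with selection on agar containing amoxicillin (50 μg/ml) and azide (100 μg/ml).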

In experiment [2] the test system is Klebsiella pneumoniae. The experiment can be described thus: Antimicrobial activity in Klebsiella pneumoniae DIH-2 clinical isolate expressing beta-lactamase VIM-19 by Etest.
Experiment [3] has as its system Escherichia coli. Put plainly: microbe, parasite or virus in culture. The note with it: TOP10.
For experiment [4], the system named is Escherichia coli. Put plainly: microbe, parasite or virus in culture. Particulars: TOP10. This is another data set of the same source.
The test system of experiment [5] is Escherichia coli. The experiment can be described thus: microbe, parasite or virus in culture. The note with it: TOP10. The source holds these as a separate data set.
Experiment [6] has as its system Escherichia coli. The experiment can be described thus: microbe, parasite or virus in culture. The note with it: TOP10. This is another data set of the same source.
In experiment [7] the test system is Escherichia coli. Put plainly: Antimicrobial activity in Escherichia coli J53 transconjugate with Escherichia coli DIH-1 expressing natural plasmid containing beta-lactamase VIM-19. In outline:
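Transconjugants came from liquid mating-out at 37°C with azide-resistant E. coli J53 as recipient, selected on agar with amoxicillin (50 μg/ml) plus azide (100 μg/ml). MICs were then read by Etest on Mueller-Hinton agar at 37°C and interpreted per CLSI.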

In experiment [8] the test system is Escherichia coli. The experiment can be described thus: Antimicrobial activity in Escherichia coli TOP10 strain. In a few lines: (§2)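 MICs were determined by Etest on Mueller-Hinton agar plates incubated at 37°C. Susceptibility was interpreted according to CLSI guidelines.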
Experiment [9] deals with Escherichia coli. Put plainly: Antimicrobial activity in Escherichia coli J53 strain. In a few lines: as §2
The test system of experiment [10] is Escherichia coli. Put plainly: Antimicrobial activity in Escherichia coli DIH-1 expressing beta-lactamase VIM-19 by Etest in presence of 4 ug/ml Tazobactam. In a few lines: as §1
Experiment [11] has as its system Klebsiella pneumoniae. Put plainly: Antimicrobial activity in Klebsiella pneumoniae DIH-2 clinical isolate expressing beta-lactamase VIM-19 by Etest in presence of 4 ug/ml Tazobactam. In a few lines: as §1
Experiment [12] has as its system Escherichia coli. The experiment can be described thus: Antimicrobial activity in Escherichia coli TOP10 hourbouring recombinant plasmid VIM-19 by Etest in presence of 4 ug/ml Tazobactam. In a few lines: (§3)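 Recombinant plasmids were carried in the TOP10 cloning host. The N215K variant was made by site-directed mutagenesis using pVIM-1 as PCR template. MIC by Etest on Mueller-Hinton agar at 37°C, with CLSI interpretation.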

Experiment [13] relates to Escherichia coli. The experiment can be described thus: Antimicrobial activity in Escherichia coli TOP10 hourbouring recombinant plasmid VIM-4 by Etest in presence of 4 ug/ml Tazobactam. In a few lines: as §3
Experiment [14] has as its system Escherichia coli. Put plainly: Antimicrobial activity in Escherichia coli TOP10 strain harbouring recombinant plasmid VIM-1 by Etest in presence of 4 ug/ml Tazobactam. In a few lines: as §3
For experiment [15], the system named is Escherichia coli. Put plainly: Antimicrobial activity in Escherichia coli TOP10 harbouring recombinant plasmid VIM-1-N215K by Etest in presence of 4 ug/ml Tazobactam. In a few lines:
as §3

Experiment [16] relates to Escherichia coli. Put plainly: Antimicrobial activity in Escherichia coli J53 transconjugate with Escherichia coli DIH-1 expressing natural plasmid containing beta-lactamase VIM-19 in presence of 4 ug/ml Tazobactam. In outline:
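Transconjugant came from liquid mating-out at 37°C into azide-resistant J53, selected on agar with amoxicillin (50 μg/ml) plus azide (100 μg/ml). MIC by Etest on Mueller-Hinton agar at 37°C, with CLSI interpretation.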

In experiment [17] the test system is Escherichia coli. Put plainly: Antimicrobial activity in Escherichia coli TOP10 strain in presence of 4 ug/ml Tazobactam. In outline: (§4)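 MIC by Etest on Mueller-Hinton agar plates at 37°C, with susceptibility interpreted per CLSI guidelines.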
The subject of experiment [18] is Escherichia coli. Put plainly: Antimicrobial activity in Escherichia coli J53 strain in presence of 4 ug/ml Tazobactam. In a few lines: as §4

Turning to `CCN1CCN(C(=O)N[C@@H](C(=O)N[C@@H]2C(=O)N3[C@@H]2SC(C)(C)[C@@H]3C(=O)O)c2ccccc2)C(=O)C1=O` [PIPERACILLIN], the MIC in experiment [1] is over 512 µg/mL; in experiment [2], over 512 µg/mL; in experiment [3], 256 µg/mL (≈ 495 µM); in experiment [4], 256 µg/mL (≈ 495 µM); in experiment [5], 256 µg/mL (≈ 495 µM); in experiment [6], 256 µg/mL (≈ 495 µM). The MIC in [7] was 256 µg/mL (≈ 495 µM); in experiment [8] it was 1 µg/mL (≈ 1.93 µM); in [9], 1 µg/mL (≈ 1.93 µM); in experiment [10], over 512 µg/mL; in [11], over 512 µg/mL; in experiment [12], 256 µg/mL. For the same compound, the MIC turned out to be 256 µg/mL in [13]; 256 µg/mL in experiment [14]; 256 µg/mL in [15]; 256 µg/mL in experiment [16]; 1 µg/mL in experiment [17]; 1 µg/mL in experiment [18].

For the origin of these results see ChEMBL document CHEMBL1212781, “VIM-19, a metallo-beta-lactamase with increased carbapenemase activity from Escherichia coli and Klebsiella pneumoniae” (2010).
